Results reported in publication PMC3752283 (The Analyst, 2013).
Positions of bridges follow the written chain, without caps; N, C: chain ends. Non-standard residues stand in square brackets, D forms with d. Residues, ends and D or L forms follow the SMILES beside them. *: point of attachment. 6FAM = O=C1OC2(c3ccc(O)cc3Oc3cc(O)ccc32)c2cc(C(=O)*)ccc21; PEG3 = NCCOCCOCCOCCC(=O)O

Experiment: Lysate degradation assay
Format: in vitro ADME, mouse
Conditions: for time for 90% degradation of the peptide: Baf/BCR-ABL cell lysate, 3 mg mL^-1 protein, 2 μM peptide, 37 °C, CE-LIF; for half-life at 2 μM: mouse, Baf/BCR-ABL cell lysate (cytosolic), pH 7.4
In short: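 Mouse B-cell lymphoma Baf/BCR-ABL cells washed and resuspended in cold ECB (pH 7.4), then lysed by three cycles of liquid nitrogen (1 min) and 37 °C thaw; supernatant kept after 14,000 × g, 4 °C, 5 min. Peptide at 2 μM in lysate (3 mg mL−1 protein), 37 °C, triplicate. Timed aliquots quenched with HCl (100 mM final) and 95 °C for 4 min. Intact fraction = intact-peak area / total peak area.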

Row | time for 90% degradation of the peptide [min] | half-life at 2 μM [min] | increase in half-life over the control peptide (Baf/BCR-ABL cytosolic lysate) [fold] | Structure (SMILES)
1 | 25 | 9.2 ± 1.2 | – | CC[C@H](C)[C@H](NC(=O)[C@H](C)NC(=O)[C@H](CCC(=O)O)NC(=O)[C@H](CCCCNC(=O)c1ccc2c(c1)C1(OC2=O)c2ccc(O)cc2Oc2cc(O)ccc21)NC(=O)CCOCCOCCOCCNC(=O)CCOCCOCCOCCNC(=O)[C@@H]1CSCC(=O)N[C@@H](Cc2c[nH]c3ccccc23)C(=O)N2CCC[C@@H]2C(=O)NCC(=O)N[C@@H](CCCNC(=N)N)C(=O)N1)C(=O)N[C@@H](Cc1ccc(O)cc1)C(=O)N[C@@H](C)C(=O)N[C@@H](C)C(=O)N1CCC[C@H]1C(=O)N[C@@H](Cc1ccccc1)C(=O)N[C@@H](C)C(=O)N[C@@H](CCCCN)C(=O)N[C@@H](CCCCN)C(=O)N[C@@H](CCCCN)C(N)=O [Peptide 4] ({CH2CO}-W[dP]GRC[PEG3][PEG3]K(6FAM)EAIYAAPFAKKK-NH2; thioether N-5)
2 | ≤ 10 | 4.8 ± 0.4 | ~10 | CC[C@H](C)[C@H](NC(=O)[C@H](C)NC(=O)[C@H](CCC(=O)O)NC(=O)[C@H](CCCCNC(=O)c1ccc2c(c1)C1(OC2=O)c2ccc(O)cc2Oc2cc(O)ccc21)NC(=O)CCOCCOCCOCCNC(=O)CCOCCOCCOCCNC(=O)[C@H](CCCNC(=N)N)NC(=O)CNC(=O)[C@H]1CCCN1C(=O)[C@@H](N)Cc1c[nH]c2ccccc12)C(=O)N[C@@H](Cc1ccc(O)cc1)C(=O)N[C@@H](C)C(=O)N[C@@H](C)C(=O)N1CCC[C@H]1C(=O)N[C@@H](Cc1ccccc1)C(=O)N[C@@H](C)C(=O)N[C@@H](CCCCN)C(=O)N[C@@H](CCCCN)C(=O)N[C@@H](CCCCN)C(N)=O [Peptide 2] (H-W[dP]GR[PEG3][PEG3]K(6FAM)EAIYAAPFAKKK-NH2; N-terminus assumed)
